From ChEMBL document CHEMBL1275473, “Activities of ceftobiprole, linezolid, vancomycin, and daptomycin against community-associated and hospital-associated methicillin-resistant Staphylococcus aureus” (2008)
≈ marks a conversion by molar mass, not a printed value.

Key:
Format in all cases: functional
Staphylococcus aureus [1] = test: Bactericidal activity against hospital-acquired methicillin-resistant Staphylococcus aureus by broth microdilution method; settings: for MBC: Staphylococcus aureus
In short: (§1)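 MBC read after CLSI broth microdilution in duplicate. Mueller-Hinton broth with 25 mg/liter calcium and 12.5 mg/liter magnesium; for daptomycin, 50 mg/liter calcium. 5-μl aliquots from clear wells were plated onto tryptic soy agar.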

Staphylococcus aureus [2] = test: Antimicrobial activity against community-acquired methicillin-resistant Staphylococcus aureus by broth microdilution method
In short: (§2)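 Broth microdilution in duplicate per CLSI guidelines on clinical CA-/HA-MRSA isolates (100 each, Detroit Medical Center). Mueller-Hinton broth with 25 mg/liter calcium and 12.5 mg/liter magnesium; for daptomycin, 50 mg/liter calcium and 12.5 mg/liter magnesium.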

Staphylococcus aureus [3] = test: Antimicrobial activity against hospital-acquired methicillin-resistant Staphylococcus aureus by broth microdilution method; in short: as §2
Staphylococcus aureus [4] = test: Bactericidal activity against community-acquired methicillin-resistant Staphylococcus aureus by broth microdilution method; settings: for MBC: Staphylococcus aureus; in short: as §1
Staphylococcus aureus [5] = test: Antimicrobial activity against hospital-acquired methicillin-resistant Staphylococcus aureus by broth microdilution method in presence of 50% human serum
In short: (§3)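 Broth microdilution per CLSI, in duplicate, with 50% human serum added. Mueller-Hinton broth with 50 mg/liter calcium and 12.5 mg/liter magnesium. Run on 20 randomly chosen isolates, 10 CA-MRSA and 10 HA-MRSA.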

Staphylococcus aureus [6] = test: Bactericidal activity against community-acquired methicillin-resistant Staphylococcus aureus by broth microdilution method in presence of 50% human serum
In short: (§4)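 MBC with 50% human serum on 10 CA-MRSA and 10 HA-MRSA isolates. Mueller-Hinton broth with 50 mg/liter calcium and 12.5 mg/liter magnesium. Aliquots from clear wells were plated onto tryptic soy agar.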

Staphylococcus aureus [7] = test: Bactericidal activity against hospital-acquired methicillin-resistant Staphylococcus aureus selected at 4 times MIC after 24 hrs by time kill analysis in presence of 50% human serum
In short: (§5)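 Time-kill in triplicate on four randomly selected isolates per group. Start inoculum ~10^6 CFU/ml, drug at 4× MIC; serum arm has 50% human serum. Sampled over 0–24 h, diluted in cold 0.9% NaCl, spiral-plated; detection limit 2 log10 CFU/ml. Bactericidal means ≥3-log10 reduction. T99.9 by linear regression or visual inspection.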

Staphylococcus aureus [8] = test: Bactericidal activity against community-acquired methicillin-resistant Staphylococcus aureus selected at 4 times MIC after 24 hrs by time kill analysis in presence of 50% human serum; in short: as §5
Staphylococcus aureus [9] = test: Bactericidal activity against hospital-acquired methicillin-resistant Staphylococcus aureus selected at 4 times MIC after 24 hrs by time kill analysis; in short: as §5
Staphylococcus aureus [10] = test: Antimicrobial activity against community-acquired methicillin-resistant Staphylococcus aureus by broth microdilution method in presence of 50% human serum; in short: as §3
Staphylococcus aureus [11] = test: Bactericidal activity against hospital-acquired methicillin-resistant Staphylococcus aureus by broth microdilution method in presence of 50% human serum; in short: as §4
Staphylococcus aureus [12] = test: Bactericidal activity against community-acquired methicillin-resistant Staphylococcus aureus selected at 4 times MIC after 24 hrs by time kill analysis; in short: as §5
Staphylococcus aureus [13] = test: Bactericidal activity against hospital-acquired methicillin-resistant Staphylococcus aureus selected at 0.5 times MIC after 24 hrs by time kill analysis
In short: (§6)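 Time-kill at 0.5× or 1× MIC, alone and combined with tobramycin. Start inoculum ~10^6 CFU/ml, triplicate, sampled over 0–24 h and spiral-plated; detection limit 2 log10 CFU/ml. Bactericidal means ≥3-log10 CFU/ml reduction. Synergy means ≥2-log10 more killing at 24 h than the best single drug.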

Staphylococcus aureus [14] = test: Bactericidal activity against hospital-acquired methicillin-resistant Staphylococcus aureus selected at MIC after 24 hrs by time kill analysis; in short: as §6
Staphylococcus aureus [15] = test: Bactericidal activity against community-acquired methicillin-resistant Staphylococcus aureus selected at 0.5 times MIC after 24 hrs by time kill analysis; in short: as §6
Staphylococcus aureus [16] = test: Bactericidal activity against community-acquired methicillin-resistant Staphylococcus aureus selected at MIC after 24 hrs by time kill analysis; in short: as §6

| SMILES | MBC50 (Staphylococcus aureus [1]) | MBC90 (Staphylococcus aureus [1]) | MBC (Staphylococcus aureus [1]) | MIC50 (Staphylococcus aureus [2]) | MIC90 (Staphylococcus aureus [2]) | MIC50 (Staphylococcus aureus [3]) | MIC90 (Staphylococcus aureus [3]) | MBC50 (Staphylococcus aureus [4]) | MBC90 (Staphylococcus aureus [4]) | MBC (Staphylococcus aureus [4]) | T99.9% (Staphylococcus aureus [9]) | T99.9% (Staphylococcus aureus [12]) | also measured |
| --- | --- | --- | --- | --- | --- | --- | --- | --- | --- | --- | --- | --- | --- |
| CC(=O)NC[C@H]1CN(c2ccc(N3CCOCC3)c(F)c2)C(=O)O1 [LINEZOLID] | 16 µg/mL (≈ 47.4 µM) | 64 µg/mL (≈ 190 µM) | 1 µg/mL (≈ 2.96 µM) | 2 µg/mL (≈ 5.93 µM) | 4 µg/mL (≈ 11.9 µM) | 2 µg/mL (≈ 5.93 µM) | 4 µg/mL (≈ 11.9 µM) | 8 µg/mL (≈ 23.7 µM) | 32 µg/mL (≈ 94.9 µM) | 2 µg/mL (≈ 5.93 µM) |  |  |  |
| CCCCCCCCCC(=O)N[C@@H](Cc1c[nH]c2ccccc12)C(=O)N[C@H](CC(N)=O)C(=O)N[C@@H](CC(=O)O)C(=O)N[C@@H]1C(=O)NCC(=O)N[C@@H](CCCN)C(=O)N[C@@H](CC(=O)O)C(=O)N[C@H](C)C(=O)N[C@@H](CC(=O)O)C(=O)NCC(=O)N[C@H](CO)C(=O)N[C@@H]([C@H](C)CC(=O)O)C(=O)N[C@@H](CC(=O)c2ccccc2N)C(=O)O[C@@H]1C | 0.25 µg/mL (≈ 0.154 µM) | 1 µg/mL (≈ 0.617 µM) | 0.125 µg/mL (≈ 0.0771 µM) | 0.25 µg/mL (≈ 0.154 µM) | 0.5 µg/mL (≈ 0.309 µM) | 0.25 µg/mL (≈ 0.154 µM) | 0.5 µg/mL (≈ 0.309 µM) | 0.25 µg/mL (≈ 0.154 µM) | 0.5 µg/mL (≈ 0.309 µM) | 0.125 µg/mL (≈ 0.0771 µM) | 1.6 h | 1.6 h | MIC50 (Staphylococcus aureus [5]): 0.5 µg/mL; MIC90 (Staphylococcus aureus [5]): 1 µg/mL; MBC50 (Staphylococcus aureus [6]): 1 µg/mL; MBC90 (Staphylococcus aureus [6]): 1 µg/mL; MBC (Staphylococcus aureus [6]; Staphylococcus aureus): 0.5 µg/mL; T99.9% (Staphylococcus aureus [7]): 2.1 h; T99.9% (Staphylococcus aureus [8]): 2.2 h; MIC50 (Staphylococcus aureus [10]): 1 µg/mL; MIC90 (Staphylococcus aureus [10]): 1 µg/mL; MBC50 (Staphylococcus aureus [11]): 1 µg/mL; MBC90 (Staphylococcus aureus [11]): 1 µg/mL; MBC (Staphylococcus aureus [11]; Staphylococcus aureus): 0.5 µg/mL |
| Nc1nc(/C(=N/O)C(=O)N[C@@H]2C(=O)N3C(C(=O)O)=C(/C=C4\CCN([C@@H]5CCNC5)C4=O)CS[C@H]23)ns1 [CEFTOBIPROLE] | 2 µg/mL (≈ 3.74 µM) | 4 µg/mL (≈ 7.48 µM) | 0.5 µg/mL (≈ 0.935 µM) | 1 µg/mL (≈ 1.87 µM) | 2 µg/mL (≈ 3.74 µM) | 1 µg/mL (≈ 1.87 µM) | 2 µg/mL (≈ 3.74 µM) | 2 µg/mL (≈ 3.74 µM) | 4 µg/mL (≈ 7.48 µM) | 0.5 µg/mL (≈ 0.935 µM) | 11.8 h | 8 h | T99.9% (Staphylococcus aureus [13]): 14.2 h; T99.9% (Staphylococcus aureus [14]): 8.6 h; T99.9% (Staphylococcus aureus [15]): 14.2 h; T99.9% (Staphylococcus aureus [16]): 8.6 h |
| CN[C@H](CC(C)C)C(=O)N[C@H]1C(=O)N[C@@H](CC(N)=O)C(=O)N[C@H]2C(=O)N[C@H]3C(=O)N[C@H](C(=O)N[C@H](C(=O)O)c4cc(O)cc(O)c4-c4cc3ccc4O)[C@H](O)c3ccc(c(Cl)c3)Oc3cc2cc(c3O[C@@H]2O[C@H](CO)[C@@H](O)[C@H](O)[C@H]2O[C@H]2C[C@](C)(N)[C@H](O)[C@H](C)O2)Oc2ccc(cc2Cl)[C@H]1O [VANCOMYCIN] | 1 µg/mL (≈ 0.69 µM) | 2 µg/mL (≈ 1.38 µM) | 0.5 µg/mL (≈ 0.345 µM) | 1 µg/mL (≈ 0.69 µM) | 1 µg/mL (≈ 0.69 µM) | 1 µg/mL (≈ 0.69 µM) | 2 µg/mL (≈ 1.38 µM) | 1 µg/mL (≈ 0.69 µM) | 2 µg/mL (≈ 1.38 µM) | 0.5 µg/mL (≈ 0.345 µM) | 8.6 h | 8.6 h |  |
